Experimental data as given in ChEMBL document CHEMBL1147211, “Synthetic N-pyridinyl(methyl)-indol-3-ylpropanamides as new potential immunosuppressive agents” (Eur J Med Chem, 2007).
pIC50: −log10 of the molar value. Activity calls are given as the source filed them. The rule behind the calls is not given here.

What was measured:
Splenocyte [1] = assay: (§1) Antiproliferative activity against ConA-stimulated mouse splenocytes at 30 uM after 72 hrs by MTT assay; type: functional
Summary of the method: (§2)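 Spleens pooled from two 8-week-old female C57BL/6 mice were homogenized in HBSS, and red cells were lysed with 20 mM Tris-HCl/140 mM NH4Cl. Cells were seeded at 1.5×10^5/well and stimulated with 1 ug/mL ConA plus compound in complete RPMI with 50 µM mercaptoethanol, at 37 °C and 5% CO2 for 72 h. Read-out was MTT for 4 h and OD at 570 nm, in sextuplicate. Inhibition was calculated as (OD control − OD treated)/OD control × 100.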

Splenocyte [2] = assay: (§3) Antiproliferative activity against ConA-stimulated mouse splenocytes at 90 uM after 72 hrs by MTT assay; type: functional; summary of the method: as §2
[3] = as §1; type: functional; details: Splenocyte; summary of the method: as §2
[4] = as §3; type: functional; details: Splenocyte; summary of the method: as §2
Mus musculus = assay: Inhibition of DTH foot-pad swelling in orally dosed BALB/C mouse after 5 days; type: functional
Summary of the method: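 Female BALB/c mice, 8–9 weeks old and five per group, were primed i.v. with 5×10^6 SRBC in PBS. Compound in olive oil was given orally once daily for five days, from priming until challenge. On day 4, 3–4×10^8 SRBC were injected into the right hind footpad and PBS into the left. Footpad swelling difference was measured 24 h later, and inhibition was expressed relative to control mice.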

Splenocyte [5] = assay: Inhibition of mitogen dependent T cell proliferation in mouse splenocytes; type: functional, cell-based; summary of the method: as §2
[6] = Antiproliferative activity against PHA-stimulated human peripheral blood lymphocytes assessed as [3H]thymidine uptake after 48 hrs; type: functional; details: PBL
Summary of the method: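 Human PBL from healthy donors were isolated by Ficoll-Hypaque and seeded at 1×10^5/well. They were stimulated with 0.3 µg/mL PHA plus compound (6.25–100 µM; DMSO stock diluted in complete RPMI) at 37 °C and 5% CO2 for 48 h. [3H]thymidine (1 µCi/well) was added for the last 6–8 h, and uptake was counted by beta counter, in sextuplicate. Values are mean ± SEM of three independent experiments.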

[7] = Cytotoxicity assessed as cell viability of ConA-stimulated mouse splenocytes at 100 uM after 48 hrs by MTT assay

Structure (SMILES)	Activity (Splenocyte [1])	Activity (Splenocyte [2])	inhibition at 30 µM [3]	inhibition at 90 µM [4]	also measured
Cn1cc(CCC(=O)Nc2ccncc2)c2cc(Cl)ccc21	inactive	inactive	–	–	–
O=C(CCc1cn(Cc2ccc(Cl)cc2)c2ccc(Cl)cc12)NCc1cccnc1	inactive	inactive	–	–	–
O=C(CCc1cn(Cc2ccccc2)c2ccccc12)Nc1ccncc1	inactive	inactive	–	–	–
O=C(CCc1cn(Cc2ccc(Cl)cc2)c2ccccc12)NCc1cccnc1	–	–	27%	55%	–
O=C(CCc1cn(Cc2ccc(Cl)cc2)c2ccccc12)Nc1ccncc1	–	–	19%	87%	Inhibition (Mus musculus): 69%; pIC50 (Splenocyte [5]): 4.77; pIC50 [6]: 4.60; Cell viability [7]: 95%
Cc1cc(C)nc(NC(=O)CCc2cn(Cc3ccc(Cl)cc3)c3ccccc23)c1	inactive	inactive	–	–	–
Cc1cc(C)nc(NC(=O)CCc2c[nH]c3ccccc23)c1	–	–	22%	76%	–
Cc1cc(C)nc(NC(=O)CCc2cn(Cc3ccccc3)c3ccccc23)c1	inactive	inactive	–	–	–
O=C(CCc1cn(Cc2ccccc2)c2ccccc12)NCc1cccnc1	–	–	20%	38%	–
O=C(CCc1c[nH]c2ccccc12)Nc1ccncc1	inactive	inactive	–	–	–
O=C(CCc1c[nH]c2ccccc12)NCc1cccnc1	–	–	38%	38%	–
Cc1cc(C)nc(NC(=O)CCc2cn(Cc3ccc(Cl)cc3)c3ccc(Cl)cc23)c1	inactive	inactive	–	–	–
Cn1cc(CCC(=O)NCc2cccnc2)c2cc(Cl)ccc21	–	–	22%	37%	–
